In ChEMBL document CHEMBL2157916, “Design and synthesis of potent hydroxyethylamine (HEA) BACE-1 inhibitors carrying prime side 4,5,6,7-tetrahydrobenzazole and 4,5,6,7-tetrahydropyridinoazole templates” (Bioorg Med Chem Lett, 2012):
One block for each compound: values may come before it.

Legend:
[1] = Apparent permeability across human Caco2 cells; format: ADME, cell-based; conditions: Caco-2
[2] = Intrinsic clearance in human liver microsomes; format: ADME, Microsome; conditions: read-out: CLH
[3] = Plasma concentration in C57/B1 mouse at […], sc administered for 24 hrs; format: ADME, organism-based
[4] = Ratio of drug uptake in brain to plasma in C57/B1 mouse at […], sc administered for 24 hrs; format: ADME, organism-based; conditions: read-out: BPR
[5] = Drug uptake in C57/B1 mouse brain at 20 umol/kg, iv up to 6 hrs; format: ADME, organism-based; conditions: read-out: Drug uptake
Outline: (§1)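 Male C57/B1 mice dosed iv at 20 μmol/kg. Brain and plasma exposure measured 0.5 h after dose, with brain levels followed up to 6 h after dose.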

[6] = Plasma concentration in C57/B1 mouse at 20 umol/kg, iv at 0.5 hrs; format: ADME, organism-based; outline: as §1
[7] = Drug uptake in C57/B1 mouse brain at 20 umol/kg, iv at 0.5 hrs; format: ADME, organism-based; conditions: read-out: Drug uptake; outline: as §1

Structure (SMILES): CC(=O)N[C@@H](Cc1ccccc1)[C@H](O)CN[C@H]1CC(C)(C)Oc2ccc(CC(C)(C)C)cc21
Papp [1]: 21 ×10⁻⁶ cm/s
microsomal CLint [2]: 200 µL/min/mg

Structure (SMILES): CC(=O)N[C@@H](Cc1ccccc1)[C@H](O)CN[C@H]1CC(C)(C)Cc2nn(CC(C)C)cc21
Papp [1]: 1.6 ×10⁻⁶ cm/s
microsomal CLint [2]: 16 µL/min/mg

Structure (SMILES): CC(=O)N[C@@H](Cc1ccccc1)[C@H](O)CNC1CC(C)(C)Oc2sc(CC(C)(C)C)cc21 (mixture of isomers)
Papp [1]: 5.6 ×10⁻⁶ cm/s
microsomal CLint [2]: 82 µL/min/mg

Now from value to compound:

Papp [1]: 5 ×10⁻⁶ cm/s
microsomal CLint [2]: 70 µL/min/mg
Structure (SMILES): CC(=O)N[C@@H](Cc1ccccc1)[C@H](O)CN[C@H]1CC(C)(C)Cn2nc(CC(C)(C)C)cc21

microsomal CLint [2]: 15 µL/min/mg
Structure (SMILES): CC(=O)N[C@@H](Cc1ccccc1)[C@H](O)CNC1CC(C)(C)Cc2[nH]c(CC(C)(C)C)nc21 (mixture of isomers)

concentration at 24 h [3]: 450 nM
Kp at 24 h [4]: 0.69
concentration at 6 h [5]: 68 nM
concentration at 0.5 h [6]: 4750 nM
concentration at 0.5 h [7]: 200 nM
Papp [1]: 1.5 ×10⁻⁶ cm/s
microsomal CLint [2]: 25 µL/min/mg
Structure (SMILES): CC(=O)N[C@@H](Cc1ccccc1)[C@H](O)CNC1CC(C)(C)Cc2nn(CC(C)(C)C)cc21 (mixture of isomers)
